Data as given in ChEMBL document CHEMBL5338796, “Discovery of a Selective and Orally Bioavailable FGFR2 Degrader for Treating Gastric Cancer” (J Med Chem, 2023).
The source made the active and inactive calls. No cut-off for these calls is given here.

Key:
[1] = biological target: Fibroblast growth factor receptor 3 (Homo sapiens) (UniProt P22607); test: Induction of FGFR3 degradation in human MCF7 cells at 100 nM measured for 6 hrs Western blot analysis; assay type: cell-based
Method in brief: (§1)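 NCI-H1581 (FGFR1), MCF7 (FGFR3) and Huh7 (FGFR4) cells, which endogenously express the isoforms, treated with 100 nM for 6 h; isoform levels by Western blot against β-actin, three biologically independent experiments.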

[2] = Toxicity in ICR mouse assessed as morphological changes in spleen at 20 mg/kg, po measured for 30 days by hematoxyin-eosin staining based analysis; assay type: organism-based; conditions: in vivo, 720 h, time 30 day
Method in brief: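 ICR mice (n = 6) were dosed orally at 20 mg/kg/day for 30 days, alongside vehicle-treated controls. Mortality and clinical signs were checked daily. At the end, body and organ weights were recorded. Heart, liver, spleen, lung and kidney were examined by hematoxylin and eosin staining.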

[3] = biological target: Fibroblast growth factor receptor 1 (Homo sapiens) (UniProt P11362); test: Induction of FGFR1 degradation in human NCI-H1581 cells at 100 nM measured for 6 hrs Western blot analysis relative to control; assay type: cell-based; method in brief: as §1
[4] = Hepatotoxicity in ICR mouse assessed as effect on ALT level at 20 mg/kg, po measured for 30 days; assay type: toxicity, organism-based; conditions: in vivo, 720 h, time 30 day
Method in brief: (§2)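 ICR mice given 20 mg/kg/day orally for 30 days (n = 6), vehicle controls; mortality and clinical signs checked daily, then AST/ALT and creatinine, organ weights, haematology and H&E of heart, liver, spleen, lung, kidney.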

SNU-16 [5] = test: Antitumor activity against human SNU-16 cells xenografted in BALB/c nude mouse assessed as reduction in ERK1/2 phosphorylation in tumor at 20 mg/kg, po measured at 4 hrs; assay type: functional, organism-based
Method in brief: (§3)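 Female BALB/c nude mice, 5 weeks old (20–22 g), s.c. right-flank SNU-16 implants, randomized by body weight into groups (n = 5) once tumours reached 50–100 mm3. Dosing 20 mg/kg/day intragastric in 0.5% CMC-Na for 15 d; vehicle controls. Tumour width and length measured every 2 days; tumours harvested 4 h after last dose and lysates immunoblotted for pFGFR, FGFR2, pPLCγ, pErk.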

[6] = Half life in Sprague-Dawley rat at 20 mg/kg, po measured at 0.25 to 24 hrs by LC-MS/MS analysis; assay type: ADME, organism-based; conditions: in vivo, time 0.25-24 hrs
Method in brief: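 Male Sprague Dawley rats, single dose i.v. 3 mg/kg or p.o. 20 mg/kg in 10% Solutol, 85% (10% HP-β-CD in saline), 5% DMSO, pH adjusted to 9–10.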

[7] = AUC (0 to infinity) in mouse at 3 mg/kg, iv measured at 0.083 to 24 hrs by LC-MS/MS analysis; conditions: in vivo
[8] = system: KATO III stomach cancer cell line; test: Induction of cell cycle arrest in human KATO III stomach cancer cell line assessed as accumulation of cells at G0/G1 phase […] by flow cytometry analysis; assay type: functional, cell-based
Method in brief: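 KATO III cells harvested with EDTA-free trypsin, fixed in cold 70% ethanol overnight at −20 °C, stained with DNA staining solution 30 min at room temperature, analysed by flow cytometry.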

[9] = biological target: T1, Fibroblast growth factor receptor (Homo sapiens) (UniProt P22607+P11362+P22455+P21802); test: Induction of FGFR degradation in human KATO III stomach cancer cell line assessed as reduction in PLCgamma phosphorylation at 50 nM measured for 6 hrs; assay type: cell-based
Method in brief: (§4)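 KATO III cells incubated 6 h with 50 nM compound, then stimulated with FGF1 for 10 min; pFGFR, pPLCγ1 (Tyr783) and pFRS2α immunoblotted.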

SNU-16 [10] = test: Antiproliferative activity against human SNU-16 cells assessed as reduction in cell viability measured for 72 hrs by celltiter-glo reagent based assay; assay type: functional; conditions: SNU-16, 72 h
Method in brief: (§5)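 Cancer lines KATO III, SNU16, NCI-H716, NCI-H1975, MV-4-11 and HEK293T treated 72 h; antiproliferative IC50 given as mean ± s.d. from three independent biological experiments.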

[11] = biological target: T2, Protein cereblon/Fibroblast growth factor receptor 2 (Homo sapiens, UniProt P21802+Q96SW2); test: PROTAC activity at CRBN/FGFR2 in human KATO III stomach cancer cell line assessed as FGFR2 degradation by measuring FGFR2 expression level at 0.5 to 100 nM measured for 6 hrs by Western blotting analysis; assay type: cell-based; conditions: dose 0.5-100 nM
Method in brief: (§6)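 KATO III cells treated 6 h across 0.5–10,000 nM (DMSO stock, final DMSO below 0.5%); FGFR2 immunoblotted, quantified as FGFR2/β-actin ratio normalized to DMSO-treated cells, three independent biological experiments; DC50 and Dmax derived from the curve.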

[12] = biological target: T2, Protein cereblon/Fibroblast growth factor receptor 2; test: PROTAC activity at CRBN/FGFR2 in human KATO III stomach cancer cell line assessed as FGFR2 degradation by measuring FGFR2 expression level upto 100 nM by Western blotting analysis; assay type: cell-based; conditions: time 12.0 hrs, TDE = time-dependent effect; method in brief: as §6
[13] = Cmax in mouse at 3 mg/kg, iv measured at 0.083 to 24 hrs by LC-MS/MS analysis; conditions: in vivo
[14] = Antiproliferative activity against human HEK293T cells assessed as reduction in cell viability measured for 72 hrs by celltiter-glo reagent based assay; assay type: toxicity, HEK-293T; method in brief: as §5
SNU-16 [15] = test: Antitumor activity against human SNU-16 cells xenografted in BALB/c nude mouse assessed as reduction in PLCgamma phosphorylation in tumor at 20 mg/kg, po measured at 4 hrs; assay type: functional, organism-based; method in brief: as §3
[16] = Nephrotoxicity in ICR mouse assessed as effect on creatinine level at 20 mg/kg, po measured for 30 days; assay type: toxicity, organism-based; conditions: in vivo, 720 h, time 30 day; method in brief: as §2
[17] = Tmax in Sprague-Dawley rat at 3 mg/kg, iv measured at 0.083 to 24 hrs by LC-MS/MS analysis; assay type: ADME, organism-based; conditions: in vivo, time 0.083-24 hrs
Method in brief: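 Male Sprague Dawley rats received a single dose of 3 mg/kg i.v. or 20 mg/kg p.o. Vehicle was 10% Solutol, 85% (10% HP-β-CD in saline) and 5% DMSO, adjusted to pH 9–10. Plasma was assayed by LC–MS/MS.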

NCI-H1975 = test: Antiproliferative activity against human NCI-H1975 cells assessed as reduction in cell viability measured for 72 hrs by celltiter-glo reagent based assay; assay type: functional; conditions: NCI-H1975, 72 h; method in brief: as §5
[18] = Tmax in mouse at 20 mg/kg, po measured at 0.25 to 24 hrs by LC-MS/MS analysis; conditions: in vivo
[19] = biological target: T1, Fibroblast growth factor receptor (Homo sapiens); test: Induction of FGFR degradation in human KATO III stomach cancer cell line assessed as reduction in FRS2 phosphorylation at 50 nM measured for 6 hrs; assay type: cell-based; method in brief: as §4
BaF3 = test: Antiproliferative activity against mouse BaF3 cells expressing Tel-FGFR3 assessed as cell growth inhibition measured after 72 hrs by celltiter-glo reagent based assay; assay type: functional; conditions: BaF3, 72 h
Method in brief: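 Ba/F3 cells stably expressing cytoplasmic TEL-FGFR1, -2, -3 or -4 fusions were treated in 96-well format, final DMSO 0.1%, for 72 h. Viability read by CellTiter-Glo luminescence after 10 min at room temperature. Inhibition calculated from blank- and control-corrected RLU; IC50 from 4-parameter concentration–response fit.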

T1 sequence (P11362 whole entry, looked up): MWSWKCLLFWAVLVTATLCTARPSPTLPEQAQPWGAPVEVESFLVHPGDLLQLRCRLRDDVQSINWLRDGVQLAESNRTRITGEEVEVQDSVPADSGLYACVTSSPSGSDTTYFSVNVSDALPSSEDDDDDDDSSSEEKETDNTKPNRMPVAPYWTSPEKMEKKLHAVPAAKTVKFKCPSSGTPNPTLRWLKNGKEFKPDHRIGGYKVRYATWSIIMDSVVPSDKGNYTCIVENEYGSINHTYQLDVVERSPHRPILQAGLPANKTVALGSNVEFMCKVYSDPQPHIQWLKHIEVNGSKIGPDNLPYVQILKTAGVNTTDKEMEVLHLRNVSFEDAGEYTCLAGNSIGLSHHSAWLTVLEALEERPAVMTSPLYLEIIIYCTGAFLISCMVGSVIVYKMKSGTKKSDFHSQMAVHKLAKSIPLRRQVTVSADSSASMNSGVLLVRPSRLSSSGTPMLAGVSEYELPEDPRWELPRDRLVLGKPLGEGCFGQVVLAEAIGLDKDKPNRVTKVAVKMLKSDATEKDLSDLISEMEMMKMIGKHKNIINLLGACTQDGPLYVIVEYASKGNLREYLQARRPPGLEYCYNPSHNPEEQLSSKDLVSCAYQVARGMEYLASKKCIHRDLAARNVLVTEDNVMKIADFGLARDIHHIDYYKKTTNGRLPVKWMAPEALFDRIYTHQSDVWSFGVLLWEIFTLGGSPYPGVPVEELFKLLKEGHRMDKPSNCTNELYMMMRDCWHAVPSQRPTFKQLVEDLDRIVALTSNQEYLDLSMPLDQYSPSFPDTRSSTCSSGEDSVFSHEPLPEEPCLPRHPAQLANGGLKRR
T1 sequence (P21802 whole entry, looked up): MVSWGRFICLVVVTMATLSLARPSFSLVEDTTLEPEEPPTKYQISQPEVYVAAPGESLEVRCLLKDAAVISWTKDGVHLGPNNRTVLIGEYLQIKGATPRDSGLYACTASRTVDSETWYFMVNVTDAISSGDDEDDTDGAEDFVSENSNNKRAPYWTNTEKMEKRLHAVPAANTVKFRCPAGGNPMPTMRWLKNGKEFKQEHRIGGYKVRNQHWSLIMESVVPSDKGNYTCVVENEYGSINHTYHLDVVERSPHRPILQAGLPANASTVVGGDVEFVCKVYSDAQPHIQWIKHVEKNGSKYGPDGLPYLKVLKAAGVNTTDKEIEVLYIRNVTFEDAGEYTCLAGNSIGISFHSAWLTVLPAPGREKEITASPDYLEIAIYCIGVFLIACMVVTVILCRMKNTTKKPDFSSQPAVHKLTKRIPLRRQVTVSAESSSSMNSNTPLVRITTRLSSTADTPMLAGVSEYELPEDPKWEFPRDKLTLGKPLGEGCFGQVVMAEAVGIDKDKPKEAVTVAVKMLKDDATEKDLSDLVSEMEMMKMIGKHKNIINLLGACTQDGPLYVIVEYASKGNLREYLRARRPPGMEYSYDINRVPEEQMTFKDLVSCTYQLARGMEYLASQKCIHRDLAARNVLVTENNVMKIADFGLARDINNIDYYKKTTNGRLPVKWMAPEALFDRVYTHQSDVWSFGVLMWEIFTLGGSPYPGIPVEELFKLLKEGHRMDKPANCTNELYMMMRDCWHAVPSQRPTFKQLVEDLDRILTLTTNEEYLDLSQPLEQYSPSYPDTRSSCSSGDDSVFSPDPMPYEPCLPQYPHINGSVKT
T1 sequence (P22455 whole entry, looked up): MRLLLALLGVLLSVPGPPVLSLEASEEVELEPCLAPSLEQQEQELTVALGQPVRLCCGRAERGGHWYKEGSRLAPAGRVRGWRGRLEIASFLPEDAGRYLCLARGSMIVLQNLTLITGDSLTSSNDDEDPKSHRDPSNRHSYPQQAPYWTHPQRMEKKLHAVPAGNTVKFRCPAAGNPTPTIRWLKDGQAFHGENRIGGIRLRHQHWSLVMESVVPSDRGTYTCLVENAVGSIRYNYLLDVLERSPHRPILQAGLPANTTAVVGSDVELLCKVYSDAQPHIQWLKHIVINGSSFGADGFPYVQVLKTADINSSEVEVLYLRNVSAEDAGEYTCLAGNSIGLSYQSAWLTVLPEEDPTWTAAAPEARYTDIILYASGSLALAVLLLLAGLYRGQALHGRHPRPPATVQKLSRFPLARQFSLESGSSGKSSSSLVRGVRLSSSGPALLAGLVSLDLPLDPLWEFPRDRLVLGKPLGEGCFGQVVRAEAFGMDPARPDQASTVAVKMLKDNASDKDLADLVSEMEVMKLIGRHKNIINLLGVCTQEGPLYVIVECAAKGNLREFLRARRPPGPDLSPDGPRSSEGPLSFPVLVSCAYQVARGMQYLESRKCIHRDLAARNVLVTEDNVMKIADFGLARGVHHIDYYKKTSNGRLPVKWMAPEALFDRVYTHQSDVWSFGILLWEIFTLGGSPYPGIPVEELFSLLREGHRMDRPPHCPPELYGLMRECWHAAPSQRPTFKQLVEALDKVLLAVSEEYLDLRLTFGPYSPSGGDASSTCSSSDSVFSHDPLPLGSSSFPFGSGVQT
T1 sequence (P22607 whole entry, looked up): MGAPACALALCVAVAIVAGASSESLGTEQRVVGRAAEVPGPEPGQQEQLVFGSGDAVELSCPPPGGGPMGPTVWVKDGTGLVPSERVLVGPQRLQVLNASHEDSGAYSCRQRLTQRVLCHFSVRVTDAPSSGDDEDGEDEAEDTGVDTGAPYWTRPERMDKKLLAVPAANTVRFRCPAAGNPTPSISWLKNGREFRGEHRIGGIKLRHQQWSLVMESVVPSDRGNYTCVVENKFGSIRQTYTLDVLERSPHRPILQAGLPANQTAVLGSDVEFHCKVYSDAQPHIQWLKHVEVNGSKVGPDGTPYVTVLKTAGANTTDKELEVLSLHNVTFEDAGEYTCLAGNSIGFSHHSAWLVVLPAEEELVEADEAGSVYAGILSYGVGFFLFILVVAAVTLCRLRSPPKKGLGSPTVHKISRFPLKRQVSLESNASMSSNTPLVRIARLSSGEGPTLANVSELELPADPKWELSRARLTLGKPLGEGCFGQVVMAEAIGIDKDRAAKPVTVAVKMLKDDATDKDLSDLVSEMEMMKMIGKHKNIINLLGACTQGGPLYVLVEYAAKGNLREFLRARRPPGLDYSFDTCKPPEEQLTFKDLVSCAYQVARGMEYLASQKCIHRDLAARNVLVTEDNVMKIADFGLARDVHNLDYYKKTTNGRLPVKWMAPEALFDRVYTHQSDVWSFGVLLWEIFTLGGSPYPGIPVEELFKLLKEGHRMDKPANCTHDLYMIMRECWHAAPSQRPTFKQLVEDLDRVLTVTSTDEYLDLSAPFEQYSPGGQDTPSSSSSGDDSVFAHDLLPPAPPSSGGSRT
T2 sequence (P21802 22-821 limits assumed): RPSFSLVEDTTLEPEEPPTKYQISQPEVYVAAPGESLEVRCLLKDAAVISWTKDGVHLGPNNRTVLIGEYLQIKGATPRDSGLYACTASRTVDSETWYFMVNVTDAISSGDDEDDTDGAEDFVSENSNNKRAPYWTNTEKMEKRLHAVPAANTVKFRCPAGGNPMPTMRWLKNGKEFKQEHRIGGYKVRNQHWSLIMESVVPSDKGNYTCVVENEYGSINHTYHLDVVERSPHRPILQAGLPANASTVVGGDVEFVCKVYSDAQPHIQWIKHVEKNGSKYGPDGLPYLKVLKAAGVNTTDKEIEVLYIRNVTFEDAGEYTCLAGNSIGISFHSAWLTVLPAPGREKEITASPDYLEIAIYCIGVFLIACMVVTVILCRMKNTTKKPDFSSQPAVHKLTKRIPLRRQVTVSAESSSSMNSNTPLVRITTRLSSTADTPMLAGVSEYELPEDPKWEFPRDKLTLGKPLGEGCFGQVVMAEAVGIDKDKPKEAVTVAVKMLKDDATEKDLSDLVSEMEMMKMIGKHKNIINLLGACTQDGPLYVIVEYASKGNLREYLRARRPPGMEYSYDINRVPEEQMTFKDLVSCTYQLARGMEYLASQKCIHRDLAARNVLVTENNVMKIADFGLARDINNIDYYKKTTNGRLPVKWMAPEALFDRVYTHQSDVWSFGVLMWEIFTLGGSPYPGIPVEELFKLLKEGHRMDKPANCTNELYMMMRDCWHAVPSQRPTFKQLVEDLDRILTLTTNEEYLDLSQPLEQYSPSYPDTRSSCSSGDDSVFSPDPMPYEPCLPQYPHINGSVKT
T2 sequence (Q96SW2 whole entry partner): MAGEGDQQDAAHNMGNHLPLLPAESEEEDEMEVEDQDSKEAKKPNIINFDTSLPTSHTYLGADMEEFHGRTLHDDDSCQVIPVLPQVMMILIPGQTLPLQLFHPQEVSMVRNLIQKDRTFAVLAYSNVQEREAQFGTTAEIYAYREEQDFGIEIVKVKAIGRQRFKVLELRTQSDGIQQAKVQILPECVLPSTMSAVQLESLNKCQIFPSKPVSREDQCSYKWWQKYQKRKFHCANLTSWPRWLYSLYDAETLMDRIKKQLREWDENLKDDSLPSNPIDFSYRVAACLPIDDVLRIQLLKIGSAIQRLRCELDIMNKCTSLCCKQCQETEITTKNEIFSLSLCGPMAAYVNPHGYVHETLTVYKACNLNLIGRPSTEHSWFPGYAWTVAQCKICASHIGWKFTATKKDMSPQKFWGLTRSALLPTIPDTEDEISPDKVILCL

Activity [1]: inactive
Activity [3]: 43%
half-life [6]: 1.47 h
AUC(0-inf) [7]: 422 ng·h/mL
Activity [9]: Active
IC50 (SNU-16 [10]): 3.7 nM
Activity [11]: inactive
Activity [12]: Tde
Cmax [13]: 655 ng/mL
Tmax [17]: 4.98 min
IC50 (NCI-H1975): > 10000 nM
Tmax [18]: 2.67 h
Activity [19]: Active
IC50 (BaF3): 139 nM
SMILES: COc1cc(OC)c(Cl)c(NC(=O)N(C)c2cc(Nc3ccc(N4CCN(C(=O)C5CCN(c6ccc7c(c6)C(=O)N(C6CCC(=O)NC6=O)C7=O)CC5)CC4)cc3)ncn2)c1Cl (stereo unspecified)
Activity [2]: Non-Toxic
Activity [4]: Non-Toxic
Activity (SNU-16 [5]): Active
Activity [8]: Active
IC50 at 72 h [14]: > 10000 nM
Activity (SNU-16 [15]): Active
Activity [16]: Non-Toxic
